Experimental data from paper PMC12749109 (Nature Communications, 2025).

What was measured:
DSS-induced colitis [1] = test: DSS-induced colitis with M871 or SNAP37889 ± cGAL29, overall; assay type: in vivo; conditions: mouse
Outline: (§1)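 Male C57BL/6 mice (20 ± 2 g, 7–8 weeks) received 3% DSS with daily i.p. test peptide (3 μM). A GALR2 or GALR3 antagonist (10 nmol/mouse, in 10% DMSO/40% PEG 300/30% Tween-20/20% saline) was given 30 min before each peptide dose. Controls followed the standard DSS protocol.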

Caco2 cells = test: RT-qPCR cytokine expression, Caco2 cell inflammation model with GALR antagonists; assay type: cell-based, human; conditions: Caco-2 inflammation model, IL-1β + TNF-α
DSS-induced colitis [2] = test: DSS-induced colitis with M871 or SNAP37889 ± cGAL53, overall; assay type: in vivo; conditions: mouse, 3% DSS; antagonist 10 nmol/mouse + cGAL53 3 μM
Outline: as §1

Compound: O=C1C(=Nc2cccc(C(F)(F)F)c2)c2ccccc2N1c1ccccc1 [SNAP37889]
- effect of antagonist on therapeutic efficacy of cGAL29 (DSS-induced colitis [1]): exerted inhibitory effects on the therapeutic efficacy of cGAL29
- block of anti-inflammatory effect of cGAL53 by antagonist (Caco2 cells): not by SNAP37889
- effect of antagonist on ability of cGAL53 to alleviate colitis (DSS-induced colitis [2]): cGAL53 was still effective in treating colitis symptoms in mice
